Experimental data pooled from the literature.
Protocols differ between the studies behind these lines.
Target: 5-hydroxytryptamine receptor 1A (HTR1A, Homo sapiens, UniProt P08908)
Residues used in one study (P08908 1-422): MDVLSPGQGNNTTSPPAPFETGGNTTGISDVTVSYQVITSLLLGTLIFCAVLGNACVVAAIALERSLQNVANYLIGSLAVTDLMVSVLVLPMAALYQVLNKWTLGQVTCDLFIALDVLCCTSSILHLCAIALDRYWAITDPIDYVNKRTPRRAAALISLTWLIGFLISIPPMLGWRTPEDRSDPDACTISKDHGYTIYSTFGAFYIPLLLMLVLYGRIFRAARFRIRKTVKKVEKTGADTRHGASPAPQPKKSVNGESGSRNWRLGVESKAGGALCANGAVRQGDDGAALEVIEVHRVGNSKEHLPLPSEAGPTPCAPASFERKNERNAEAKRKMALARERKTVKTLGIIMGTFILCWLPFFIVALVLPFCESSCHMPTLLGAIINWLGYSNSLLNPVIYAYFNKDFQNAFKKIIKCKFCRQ

SMILES | effect on | action | method | tested at | quantity | value
c1ccc(N2CCN(Cc3nc4ccccc4[nH]3)CC2)nc1 | ligand displacement |  | radioligand | 10 µM | inhibition | 37.9%
CCN(CC)c1ccc(C2Nc3ccc(C(=O)c4ccccc4)cc3NC3=C2C(=O)CC(C)(C)C3)cc1 (stereo not shown) | ligand displacement |  | radioligand | 10 µM | inhibition | 22%
N#Cc1cc(Cn2c(N3CCCC3)nc3ccccc32)ccc1F | ligand displacement |  |  | 10 µM | inhibition | -8.04%
COc1ccc(-n2nc(OCCCN3CCCCC3)ccc2=O)cc1 | ligand displacement |  |  | 1 µM | inhibition | 18.5%
COc1cc2c3c(c1OC)-c1cc4c(cc1CC3N(C)CC2c1ccccc1)OCO4 (stereo not shown) | ligand displacement |  | radioligand | 10 µM | inhibition | < 50%
O=C1N=C(N2CCCCN2)S/C1=C\c1ccc(F)cc1O | ligand displacement |  | radioligand | 10 µM | inhibition | 20%
Oc1cccc(Nc2nc(-c3ccc(F)cc3F)cs2)c1 | ligand displacement |  | radioligand | 10 µM | inhibition | 31.5%
O=C(Nc1ccc(S(=O)(=O)N2CCC(Cl)CC2)cc1)c1ccc([N+](=O)[O-])o1 | ligand displacement |  | radioligand | 10 µM | inhibition | 4%
CN([C@@H]1CCc2c(CC(=O)O)c3ccccc3n2C1)S(=O)(=O)c1ccc(F)cc1 | ligand displacement |  | radioligand | 10 µM | inhibition | 15.5%
CCN(Cc1ccccc1C(F)(F)F)C(=O)C1CCN(S(=O)(=O)c2ccc3[nH]ncc3c2)CC1 | ligand displacement |  | radioligand | 10 µM | inhibition | 0%
CC1=C(C#N)C(c2ccc3c(c2)c(NC(=O)c2ccccc2C)nn3C)C(C#N)=C(C)N1 | ligand displacement |  | radioligand | 10 µM | inhibition | 8.55%
CCCNc1nc2ccccc2n1Cc1ccc(Cl)cc1 | ligand displacement |  |  | 10 µM | inhibition | 0.33%
CCCCCCOc1c(OC)cc2c3c1-c1cc4c(cc1CC3N(C)CC2c1ccccc1)OCO4 (stereo not shown) | ligand displacement |  | radioligand | 10 µM | inhibition | -13.5%
CN1CCN(CCCOc2ccc(=O)n(-c3ccc(Cl)c(Cl)c3)n2)CC1 | ligand displacement |  |  | 1 µM | inhibition | 20.6%
COc1cc(NC(C)=O)c(Cl)cc1C(=O)Nc1nccs1 | ligand displacement |  | radioligand | 10 µM | inhibition | 23.8%
O=C(CCCN1CCCN(c2ccc(Cl)cc2)CC1)c1ccc(F)cc1 | cAMP | agonist | luciferase |  | Emax | 4.4%
